Sampled rows, rich in hits. Any-hit rate of the full collection: about 1.9%.
Runt-CBFb FRET: blocks binding of human RUNX1 Runt domain to CBFb | Q01196+Q13951 | Cerulean-Runt/Venus-CBFb FRET ratio 530/480, 1 h | inhibition, % at 20 µM | hit rate 0.46% among 220,000;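 active means inhibition over about 50% at 20 µM in the single-dose screen, limit read from the data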
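test system = Cerulean-tagged RUNX1 Runt domain (FRET donor) fusion protein | reagent = Venus-CBFb binding partner, 100 nM | incubation = protein complex preformed 1 h, compound exposure 1 h, room temperature, dark | detection = FRET fluorescence | read-out basis = loss of energy transfer signal | controls = 5 µM unlabeled CBFb as full-inhibition high control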
RanGTP-Imp inh: disruptors of Ran-importin-beta complex formation – biochemical, FRET, CFP-Ran, YFP-importin-beta, homogeneous, primary screen. cell-free CFP-Ran/YFP-importin-beta FRET ratio. hit rate 1.1% among 300,000. inhibition, % (concentration not given with the values);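 active means more than half of the replicate wells show a fall in the fluorescence ratio signal beyond about 16%, limit read from the data, passing the limit was not always enough; inconclusive means exactly half of the replicate wells pass the set limit; inactive means fewer than half of replicates pass the limit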
Runt-SMMHC FRET: inhibitors of human RUNX1 Runt domain binding to CBFb-SMMHC | hit rate 0.74% among 220,000 | inhibition, % at 20 µM | Q01196+Q13951 | Cerulean-Runt/Venus-CBFb-SMMHC FRET ratio 530/480, 1 h;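 active means mean inhibition across duplicate retests at 20 µM reaching about 50%, limit read from the data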;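 further: inhibitors lower the FRET ratio by blocking Runt binding to CBFb-SMMHC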
Hck-Nef inh: blocks Nef-activated human Hck kinase; Recombinant Hck-YEEI plus Nef, Z-Lyte FRET kinase assay; inhibition, % at 20 µM; hit rate 0.68% among 220,000;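 active means Hck-Nef kinase inhibition above about 50%, limit read from the data; inactive means inhibition below that limit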
Target sequence (P08631 whole entry, looked up): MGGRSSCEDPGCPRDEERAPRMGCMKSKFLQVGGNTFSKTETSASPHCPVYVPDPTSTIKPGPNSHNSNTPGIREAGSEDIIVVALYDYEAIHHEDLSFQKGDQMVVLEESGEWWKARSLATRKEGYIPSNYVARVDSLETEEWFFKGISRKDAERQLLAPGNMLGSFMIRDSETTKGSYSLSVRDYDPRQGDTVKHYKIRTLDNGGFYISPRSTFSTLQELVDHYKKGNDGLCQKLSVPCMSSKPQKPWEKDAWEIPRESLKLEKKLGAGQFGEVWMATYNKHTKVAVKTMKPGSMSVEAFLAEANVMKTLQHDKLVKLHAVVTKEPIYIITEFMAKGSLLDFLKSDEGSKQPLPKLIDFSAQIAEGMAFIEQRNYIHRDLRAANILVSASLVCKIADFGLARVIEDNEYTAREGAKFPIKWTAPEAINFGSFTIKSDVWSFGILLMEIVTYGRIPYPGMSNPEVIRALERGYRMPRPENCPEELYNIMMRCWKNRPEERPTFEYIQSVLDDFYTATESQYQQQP
Runt-CBFb TRFRET: disrupts human RUNX1 Runt domain binding to CBFb; shares compounds with Runt-CBFb FRET; TR-FRET RUNX1 Runt domain-CBFb binding; inhibition, % at 20 µM; hit rate 20% among 480; AID 1502; in the data active means inhibition above about 40%
Of the large screens only hits and unclear results are named; the others gave an inactive call (follow-up assays come after a bar, where shown).

Cc1nn(-c2ccccc2)cc1C(c1c(N)[nH]c(=S)[nH]c1=O)c1c(N)[nH]c(=S)[nH]c1=O	Runt-CBFb FRET 56 | Runt-CBFb TRFRET 58
COc1ccc(CCn2c(=N)c(C(=O)N3CCN(C)CC3)cc3c(=O)n4ccccc4nc32)cc1	Runt-CBFb FRET 65, Runt-SMMHC FRET 124 | Runt-CBFb TRFRET inactive
Cc1nnc(Sc2cc(NCCO)c([N+](=O)[O-])c3nonc23)s1	Runt-CBFb FRET 52 | Runt-CBFb TRFRET inactive
N#CCC(=O)Nc1ccc(C(=O)N2CCN(c3ccccn3)CC2)cc1	none (no result: Runt-CBFb FRET, Runt-SMMHC FRET, Hck-Nef inh)
NC(=O)CNc1n[nH]c(=S)[nH]c1=O	none
COc1ccc(-c2nc(=S)[nH][nH]2)cc1OC	Runt-CBFb FRET 51 | Runt-CBFb TRFRET inactive
O=C(Nc1nc2ccc(S(=O)(=O)N3CCCCC3)cc2s1)c1ccncc1	none
COc1ccc(S(=O)(=O)Nc2ccc(-c3ccc4nncn4n3)cc2)c(OC)c1	none (no result: Runt-CBFb FRET, Runt-SMMHC FRET, Hck-Nef inh)
CN(C)S(=O)(=O)c1cccc(NC(=O)COC(=O)/C=C/c2ccc(Br)o2)c1	none
CNC(=S)N(Cc1cc2ccc(OC)cc2[nH]c1=O)CC1CCCO1 (stereo unspecified)	Runt-CBFb FRET 63 | Runt-CBFb TRFRET inactive
O=C(NCCCN1CCOCC1)c1sc2cc([N+](=O)[O-])ccc2c1Cl	Runt-CBFb FRET 50 | Runt-CBFb TRFRET inactive
Cc1ccc(C)c(-n2c3nc(=O)[nH]c(=O)c-3cc3cc([N+](=O)[O-])ccc32)c1	none (no result: RanGTP-Imp inh)
N#Cc1c2c(c(Nc3ccccc3)n3c1nc1ccccc13)CCC2	Runt-CBFb FRET 55, RanGTP-Imp inh 77, Runt-SMMHC FRET 70 | Runt-CBFb TRFRET inactive
CCOc1ccccc1NC(=O)C(OC(=O)c1cc(C)oc1C)c1ccccc1 (stereo unspecified)	Runt-CBFb FRET 54 | Runt-CBFb TRFRET inactive
CCOC(=O)N1CCN(C(=O)c2cn(C)c3ccc(S(=O)(=O)N(C)C4CCCCC4)cc3c2=O)CC1	none (no result: Runt-CBFb FRET, Runt-SMMHC FRET, Hck-Nef inh)
O=C1CC(N2CCC(O)(c3ccc(Cl)cc3)CC2)C(=O)N1Cc1ccc(N2CCCC2=O)cc1 (stereo unspecified)	Runt-CBFb FRET 66 | Runt-CBFb TRFRET inactive
CCOc1ccc(NC2=CC(=O)CC(c3ccco3)C2)cc1 (stereo unspecified)	none
COc1cccc(C(=O)Nc2nnc(-c3ccccc3)s2)c1	none (no result: Runt-CBFb FRET, Runt-SMMHC FRET, Hck-Nef inh)
S=c1nc(-c2cc(Cl)ccc2Cl)[nH][nH]1	Runt-CBFb FRET 57 | Runt-CBFb TRFRET inactive
Oc1ccc(O)c(Cc2nc3ccccc3s2)c1	Runt-CBFb FRET 51 | Runt-CBFb TRFRET 43
Cc1cc2cc(C#N)c(N3CCOCC3)nc2cc1Cl	none (no result: Runt-CBFb FRET, Runt-SMMHC FRET, Hck-Nef inh)
NC(=S)N/N=C/c1ccc(-c2cc(Cl)cc(Cl)c2)o1	Runt-CBFb FRET 52 | Runt-CBFb TRFRET inactive
Cn1c(=O)oc2cc(S(=O)(=O)NCCC(=O)N3CCN(c4ccccc4)CC3)ccc21	none (no result: Runt-CBFb FRET, Runt-SMMHC FRET, Hck-Nef inh)
O=C(NCc1ccco1)c1cccnc1-c1nc2ccccc2s1	Runt-CBFb FRET 50 | Runt-CBFb TRFRET 40
Cn1ccnc1SCC(=O)N(C1CCCCC1)C1CCCCC1	none
O=C(CN(Cc1ccccc1)S(=O)(=O)c1ccc2c(c1)OCCO2)Nc1ccc2c(c1)OCCO2	none
CN(C)S(=O)(=O)c1ccc(=S)[nH]c1	Runt-CBFb FRET 50 | Runt-CBFb TRFRET inactive
N#C/C(=C\c1cn(CC(=O)O)c2ccccc12)C(=O)NCc1ccccc1	none (no result: Runt-CBFb FRET, Runt-SMMHC FRET, Hck-Nef inh)
Cc1cc2c(SCC(=O)NC3CCCC3)ncnc2s1	none (no result: Runt-CBFb FRET, Runt-SMMHC FRET, Hck-Nef inh)
O=C(Nc1ccccn1)c1ccc2ccccc2c1O	none (no result: Runt-CBFb FRET, Runt-SMMHC FRET, Hck-Nef inh)
CC(=O)NS(=O)(=O)c1ccc(NS(=O)(=O)c2ccc3ccccc3c2)cc1	none (no result: Runt-CBFb FRET, Runt-SMMHC FRET, Hck-Nef inh)
Cc1ccc(NC(=O)c2c(-c3c(F)cccc3Cl)noc2C)cc1F	none
COC(=O)c1c(N2C(=O)Nc3ccccc3N2O)sc(C)c1C	none
CC1CN(S(=O)(=O)c2cccc(C(=O)Nc3ccc(S(=O)(=O)NC4=NCCCCC4)cc3)c2)CC(C)O1 (stereo unspecified)	none (no result: Runt-CBFb FRET, Runt-SMMHC FRET, Hck-Nef inh)
S=C1Cc2ccccc2N1	Runt-CBFb FRET 51 | Runt-CBFb TRFRET inactive
O=C(O)c1ccccc1SC1CC(=O)N(c2cccc3ccccc23)C1=O (stereo unspecified)	Runt-CBFb FRET 53 (no result: RanGTP-Imp inh) | Runt-CBFb TRFRET 47
Cc1cccc(N2C(=O)C(Cl)=C(N3CCOCC3)C2=O)c1	Runt-CBFb FRET 51 | Runt-CBFb TRFRET inactive
Cc1ccc(CSc2ccc(-c3ccco3)nn2)cc1	Runt-CBFb FRET 56 | Runt-CBFb TRFRET inactive
CN(C)CCCNS(=O)(=O)c1ccc(N2CCC(c3ccc(Cl)cc3)=N2)cc1	Runt-CBFb FRET 57, RanGTP-Imp inh 27, Runt-SMMHC FRET 93, Hck-Nef inh active | Runt-CBFb TRFRET inactive
Cc1ccc(NC(=O)Cc2cc(C(=O)O)c3ccccc3n2)c(C)c1	none
COc1ccc(OC)c2c1C(=O)C(Cl)=C(Cl)C2=O	Runt-CBFb FRET 68, Runt-SMMHC FRET 66 | Runt-CBFb TRFRET inactive
Clc1ccc(CSc2ccc(-c3ccco3)nn2)cc1	Runt-CBFb FRET 56 | Runt-CBFb TRFRET 52
CCCN1CCN(CCCNC(=O)CCn2nc(-c3ccccc3)ccc2=O)CC1	none
CCN1CCN(c2nc(C)nc3c2sc(=S)n3C)CC1	Runt-CBFb FRET 53 (no result: RanGTP-Imp inh) | Runt-CBFb TRFRET inactive
Cc1cc(C)c2nc(N3CCN(C)CC3)c(C#N)cc2c1	none
Cc1cc(C)c2c(n1)sc1c(-c3ccccc3)c(C#N)c(N)nc12	Runt-CBFb FRET 60, RanGTP-Imp inh 82, Runt-SMMHC FRET 83 | Runt-CBFb TRFRET inactive
N#CC1=C(N)Oc2cc(N)ccc2C1c1ccc(F)cc1 (stereo unspecified)	Runt-CBFb FRET 73, RanGTP-Imp inh 76, Runt-SMMHC FRET 86 | Runt-CBFb TRFRET inactive
CCOC(=O)c1cnc2ccc(Cl)cc2c1NCCN(C)C	Runt-CBFb FRET 64, RanGTP-Imp inh inconclusive | Runt-CBFb TRFRET inactive
Cc1ccc(C2OC34CCCCCC3C(C#N)(C(=N)O4)C2(C#N)C#N)cc1 (stereo unspecified)	Runt-CBFb FRET 52, RanGTP-Imp inh 34, Runt-SMMHC FRET 99 | Runt-CBFb TRFRET inactive
O=C(CCSc1ccccn1)c1ccccc1	Runt-CBFb FRET 59 | Runt-CBFb TRFRET inactive
CN1CCc2nc3ccc(Cl)cc3c(-c3ccccc3Cl)c2C1	none
CC(C)C(=O)NC(Nc1cccc2cccnc12)C(Cl)(Cl)Cl (stereo unspecified)	Runt-CBFb FRET 79 | Runt-CBFb TRFRET 48
Cc1c2ccccc2nc2c(F)c(N(C)C)c(F)c(F)c12	none
CCc1ccc(N2C(=O)C(Cl)=C(N3CCOCC3)C2=O)cc1	Runt-CBFb FRET 68 | Runt-CBFb TRFRET inactive
Cc1cccc(C2NC(=O)c3c(sc(C)c3C)N2)c1O (stereo unspecified)	Runt-CBFb FRET 51 | Runt-CBFb TRFRET inactive
Cc1ccc([N+](=O)[O-])cc1N=Nc1c(C)[nH]n(C(N)=S)c1=O	none (no result: Runt-CBFb FRET, Runt-SMMHC FRET, Hck-Nef inh)
CC(=O)Nc1ccc(S(=O)(=O)Nc2cccc(-n3c(C)nc4ccccc4c3=O)c2)cc1	none (no result: Runt-CBFb FRET, Runt-SMMHC FRET, Hck-Nef inh)
S=C(NCCCN1CCOCC1)NCCCN1CCOCC1	Runt-CBFb FRET 50 | Runt-CBFb TRFRET inactive
CCOC(=O)c1c(C)nc2cc(C)cc(C)n12	none

Bioassay records as filed in PubChem BioAssay.
